# CAL PDZ FP-1: CAL PDZ peptide-binding inhibitors, primary screen, biochemical, fluorescence polarization, Cer-tagged CAL PDZ, HTS. Golgi-associated PDZ and coiled-coil motif-containing protein (Homo sapiens), Q9HD26. purified CAL PDZ, TMR-peptide fluorescence polarization, 1 h. inhibition, % at 20 µM. 330,000 compounds, 0.02% hits;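 active = highest replicate inhibition of at least 40%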
#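 material = purified tagged CAL PDZ domain construct (CerCALP) | buffer or medium = sodium phosphate/NaCl buffer pH 7.4 with TCEP, IgG, Thesit | reagent = TMR-labelled reporter peptide T*-PRC34 bound in PDZ groove | incubation = 1 h room-temperature incubation prior to read | measured by = fluorescence polarization (mP) | evaluation = percent inhibition from loss of millipolarization | control set = unlabelled peptide and DMSO controls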
# CAL PDZ FP-2: untagged CAL PDZ binding inhibitors, primary screen, biochemical, fluorescence polarization, HTS; 300,000 compounds, 0.92% hits; AID 602252, 2012; purified CAL PDZ, TMR-peptide fluorescence polarization, 1 h; inhibition, % at 24.9 µM;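 active = mean inhibition of at least 30% with at least half of replicates also reaching 30%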
# SR-BI DiI-HDL act: activators of SR-BI mediated DiI-HDL uptake, primary screen, ldlA[mSR-BI] CHO cells, DiI fluorescence; 3 h; 100 = double the neutral-control signal; activation, % at 12.5 µM; 320,000 compounds, 0.096% hits; AID 504775, 2011;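 active = mean replicate activation of at least 60% and every replicate at or above 60%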
#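 Material: SR-BI-overexpressing, LDLR-lacking CHO cells | Dosing: Single compound concentration, delivered by pin transfer | Probe or stimulus: Labelled HDL, 10 µg/mL | Signal: Bottom-read cell fluorescence after medium removal, ex 550/em 595 nm | Schedule: 3 h, 37 °C | Evaluation: HDL uptake via cellular fluorescence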
# SR-BI HDL uptake: inhibitors of SR-BI mediated HDL lipid uptake, primary screen, ldlA[mSR-BI] cells, fluorescence, single point; Scavenger receptor class B member 1 (Mus musculus), Q61009; ldlA[mSR-BI] CHO cells, DiI-HDL uptake fluorescence, 3 h; inhibition, % at 12.5 µM; 320,000 compounds, 0.96% hits; AID 488896, 2010;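 active = mean replicate inhibition of at least 70% and a set share of replicates each scoring 70 or more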
# dFosB act-1: activators of delta FosB homodimer, primary screen, biochemical, fluorescence polarization, TAMRA-CDK5 oligo, single point; Protein FosB (Mus musculus), P13346; purified delta FosB; percent of positive-control signal above neutral wells; activation, % at 25 µM; 340,000 compounds, 0.99% hits; AID 493131, 2011;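 active = mean activation above about 17%, with every replicate also reaching it, limit read from the data, passing the limit was not always enough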
# Target sequence (P13346 whole entry, looked up): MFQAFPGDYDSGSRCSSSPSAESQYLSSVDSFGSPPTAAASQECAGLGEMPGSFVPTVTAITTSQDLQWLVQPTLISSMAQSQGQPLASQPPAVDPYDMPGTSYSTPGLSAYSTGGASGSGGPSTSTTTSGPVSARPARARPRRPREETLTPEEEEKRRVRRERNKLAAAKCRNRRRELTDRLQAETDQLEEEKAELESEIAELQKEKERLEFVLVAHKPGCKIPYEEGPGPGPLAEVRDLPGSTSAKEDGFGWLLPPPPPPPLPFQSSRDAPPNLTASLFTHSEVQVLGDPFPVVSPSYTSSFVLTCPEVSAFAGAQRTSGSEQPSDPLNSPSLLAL
# dFosB act-2: activators of mouse delta FosB DNA binding, confirmation, biochemical, fluorescence polarization, TAMRA-CDK5 oligo, cherry-picked samples; 2,400 tested, under 10 active; activation, % at 24.9 µM; shares compounds with dFosB act-1; purified delta FosB; normalised: neutral wells 0, positive control 100;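 active = highest replicate activation at or above 34% and every replicate reaching that threshold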;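 also: higher polarization means more probe DNA bound by delta FosB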
# A number is an active result; n = inactive; x = no result shown. Only some compounds are listed: those with a hit (about 2.8% of all), similar ones and a draw of the others.
SMILES,CAL PDZ FP-1,CAL PDZ FP-2,SR-BI DiI-HDL act,SR-BI HDL uptake,dFosB act-1,dFosB act-2
O=C(NNC(=O)c1cc(Br)c(Br)s1)c1csc(N2CCOCC2)n1,n,n,n,n,44.4,n
O=C(Nc1ccc(F)c(Cl)c1)Nc1ccc(Cl)cn1,n,n,n,n,39,n
N#C/C(=C\c1c[nH]c2ccccc12)C(=O)Nc1ncc(Cc2ccc(Cl)cc2Cl)s1,n,n,n,n,30.5,n
CS(=O)(=O)c1[nH]nc(-c2ccccc2)c1C#N,n,n,n,n,n,x
C[C@@]12CCC3[C@@](CCC4[C@@]3(C)CCC[C@@]4(C)C(=O)Nc3ccc(Cl)cc3)(CC1=O)C2 (stereo partly drawn),n,n,n,n,n,x
Cc1onc(-c2ccccc2)c1C(=O)NC(=S)NNC(=O)c1cc(-c2ccc(F)cc2)n[nH]1,n,n,n,n,29,n
CC(C)C1N(C(N)=S)N=CC1(C)C (stereo not drawn),n,x,n,n,n,x
CCCCc1ccc(NC(=O)CSc2nc3ncccc3[nH]2)cc1,n,n,n,n,19.6,n
CCC1(c2ccccc2)NC(=O)N(CC(=O)Nc2cc(S(=O)(=O)N3CCCCC3)ccc2OC(C)C)C1=O (stereo not drawn),n,x,n,n,n,x
O=C(NCC1OCCc2ccccc21)c1ccc(NC(=O)c2ccc(Cl)cc2Cl)cc1 (stereo not drawn),n,n,n,n,45,n
CCc1ccc2nc(SCC(=O)Nc3ccccc3N3CCOCC3)c(C#N)cc2c1,n,n,x,x,24.3,n
Cc1ccc([C@@H]2CC=C(C(=O)O)[C@H](c3ccc(Cl)cc3)N2S(=O)(=O)c2ccccc2C)cc1,n,n,n,n,n,x
O=C(O)C1C2C=CC(O2)C1C(=O)Nc1cccc(C(F)(F)F)c1 (stereo not drawn),n,n,n,n,n,x
Cc1cccc(NC(=O)CSc2nc(N)c(NC(=O)c3cccs3)c(=O)[nH]2)c1,n,x,n,n,n,x
C/C(=N\NC(=O)c1nnn(-c2nonc2N)c1CSc1ccccc1)c1ccco1,n,n,n,n,38,n
O=C(Nc1ccc(F)cc1)Nc1ccc(Cl)cn1,n,x,n,n,42,n
Cn1c(=O)c(=O)n(C)c2cc(S(=O)(=O)CCC(=O)Nc3cccc(C(F)(F)F)c3)ccc21,n,n,n,n,21,n
S=c1[nH]nc(COc2ccc(Cl)cc2Cl)n1-c1ccccc1,n,n,n,n,n,x
CC1CCN(S(=O)(=O)c2cc(C(=O)NC3(C)CCS(=O)(=O)C3)ccc2Br)CC1 (stereo not drawn),n,x,n,n,n,x
O=C(O)c1cc(-c2ccc3c(c2)OCCO3)n[nH]1,n,n,n,n,n,x
CCOc1ccc(NC(=O)CN(C)C(=O)CCCn2c(=O)oc3ccccc32)cc1OCC,n,n,n,n,n,x
COc1cccc(/C=N/NC(=O)CCn2c3ccccc3c3ccccc32)c1,n,n,n,n,24,n
CC1SC(c2ccc(F)cc2)N(CCc2ccccc2)C1=O (stereo not drawn),n,n,n,n,n,x
COc1ccc(OC)c2sc(NC(=O)c3cccc(N4C(=O)CCC4=O)c3)nc12,n,x,x,x,67.5,n
Cc1ccc(NC(=O)c2cc(-c3ccccc3O)n[nH]2)cc1Cl,n,n,n,n,41,n
SMILES,CAL PDZ FP-1,CAL PDZ FP-2,SR-BI DiI-HDL act,SR-BI HDL uptake,dFosB act-1,dFosB act-2
C/C(=N\NC(=O)c1c(Cl)cnn1C)c1cccc(NC(=O)C(C)C)c1,n,n,n,n,n,x
CC(C)[C@H](NC(=O)c1ccccc1)C(=O)OCC(=O)c1ccc2c(c1)NC(=O)CO2,n,x,n,n,n,x
Cc1ccc(Cn2c(SC(C)C(N)=O)nc3ccccc3c2=O)cc1 (stereo not drawn),n,n,n,n,n,x
CCC(C)NC(=O)Cn1c(=O)n(CCCC(=O)NCc2ccccc2Cl)c(=O)c2ccccc21 (stereo not drawn),n,n,n,n,20,n
O=C(CSc1ccccc1)Nc1ccc(-c2nc3ccccc3[nH]2)cc1,n,n,n,n,n,x
O=C(NNC(=O)c1cccc(S(=O)(=O)N2CCc3ccccc32)c1)c1ccccc1,n,n,n,n,n,x
Cc1ccc(NC(=O)Cc2nc(CN(C)CC(=O)Nc3ccc(C)cc3)cs2)cc1,n,n,n,n,n,x
C=CCn1c(=NC(=O)c2cc(Cl)sc2Cl)sc2cc(S(N)(=O)=O)ccc21,n,n,n,n,25,n
COc1cc(CO)ccc1Oc1nc2ccccc2n2cnnc12,n,n,n,n,n,x
C[C@H]1[C@@H](c2ccccc2)Oc2ccc(Cl)cc2S(=O)(=O)N1Cc1ccc(F)cc1F,n,n,n,n,n,x
COc1cc(C2C(C#N)=C(N)Oc3cc(C)n(CCc4ccccc4)c(=O)c32)cc2c1OCO2 (stereo not drawn),x,n,n,n,68,n
O=C(Cn1cnc2sc(-c3ccccc3)cc2c1=O)NCCc1ccccc1,n,n,n,n,53,n
O=C(Nc1ccc(-c2nc3ccccc3[nH]2)cc1)c1ccc2c(c1)OCO2,n,n,n,n,58,n
COc1ccc(-c2nc(C(N)=O)c3[nH]c(=O)n(-c4cccc(Cl)c4)c3n2)cc1OC,n,n,n,n,29,n
COc1cccc(C(=O)Nc2ccc(NC(=O)c3ccco3)c(Cl)c2)c1,n,n,n,n,23,n
CC1CC(C)CN(S(=O)(=O)c2ccc3c(c2)oc(=O)n3CC(=O)NCCCOC(C)C)C1 (stereo not drawn),n,n,n,n,n,x
Cc1cc2nc3ccc(N(C)C)cc3nc2cc1N,n,n,n,n,n,x
Clc1ccc(Nc2ccccc2)nn1,n,x,n,n,n,x
Cc1ccc(-n2nnnc2SCC(=O)Nc2ncc(Cc3ccccc3Cl)s2)cc1,n,n,n,n,104,n
Cc1ccc(NC(=O)COC(=O)c2cccc(N3C(=O)c4ccccc4C3=O)c2)cc1,n,n,n,n,50,n
COCCCNC(=S)N1CCN(c2nc(C)nc3sc4c(c23)CCCC4)CC1,n,n,n,n,n,x
CNC(=O)c1c[nH]c2ccc(S(=O)(=O)Nc3cccc(SC)c3)cc2c1=O,n,n,n,n,19,n
C=CCn1c(SCC(=O)Nc2ccc(OC)cc2)nnc1-c1cnccn1,n,n,n,n,n,x
